Measured values of several laboratories.
Observed: ABTS scavenging

Structure (SMILES)	method	IC50
Cc1ccc(NC(=O)Cc2c[nH]c3ccccc23)cc1C	–	1580 nM
COc1ccc(-c2nc3cc(C)c(C)cc3[nH]2)cc1OCc1ccccc1	absorbance	1830 nM
CSc1cccc(NC(=O)Cc2c[nH]c3ccccc23)c1	–	1520 nM
Cc1cc(C(C)(C)C)c(O)c(C(C)(C)C)c1	–	6.99 µg/mL
COc1cc(-c2oc3cc(O)cc(O)c3c(=O)c2O[C@@H]2O[C@H](CO)[C@@H](O)[C@H](O)[C@H]2O)ccc1O	absorbance	15300 nM
Fc1ccc2[nH]c(-c3cccc(OCc4ccccc4)c3)nc2c1	absorbance	1850 nM
CCOC(=O)c1cc(O)c(O)c(O)c1	absorbance	17700 nM
CCCCCCCCOc1ccc(NC(=O)Cc2c[nH]c3ccccc23)cc1	–	1800 nM
COc1ccc(-c2nc3cc(F)ccc3[nH]2)cc1OCc1ccccc1	absorbance	1720 nM
COC(=O)c1cc(O)c(O)c(O)c1	absorbance	14200 nM
COc1ccc(-c2nc3ccccc3[nH]2)cc1OCc1ccccc1	absorbance	1760 nM
O=C(OC[C@H]1O[C@@H](OC(=O)c2cc(O)c(O)c(O)c2)[C@H](OC(=O)c2cc(O)c(O)c(O)c2)[C@@H](OC(=O)c2cc(O)c(O)c(O)c2)[C@@H]1O)c1cc(O)c(O)c(O)c1	absorbance	3590 nM
Cc1ccc(NC(=O)Cc2c[nH]c3ccccc23)c(C)c1	–	1900 nM
O=C(O)c1cc(O)c(O)c(O)c1	absorbance	8190 nM
O=C1O[C@H]([C@@H](O)CO)C(O)=C1O	–	1.4 µg/mL
